In data set [1] the test system is Rattus norvegicus. As to the kind of experiment: Toxicity in 216 days old Sprague-Dawley rat assessed as increase in serum triglyceride level at 200 mg/kg, po administered with diet after 7 days relative to control. Also on record: dose 200 mg/kg, route oral. Format: organism-based. As to conditions: in vivo, 168 h.
Data set [2] concerns Rattus norvegicus. As to the kind of experiment: Toxicity in Sprague-Dawley rat assessed as liver weight measured per 100 g of body weight at 200 mg/kg, po after 7 days (reference value: 3.3 g). Further details: dose 200 mg/kg, route oral. As to conditions: in vivo, 168 h. Format: organism-based.
A short description of data set [3]: Antitumor activity against Sprague-Dawley rat mammary tumor cells assessed as increase in apoptotic index at 200 mg/kg, po after 7 days by TUNEL assay relative to control. Format: functional. The gist of the method: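 Female Sprague Dawley rats with N-methyl-nitrosourea-induced mammary cancers (about 200 mm²) were given the retinoid in Teklad diet for 7 days. BrdU was injected 2 h before CO₂ euthanasia. Cancers were excised and fixed in 10% formalin. Each index is the ratio of treated to vehicle-fed animals.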

Data set [4] deals with Rattus norvegicus. As to the kind of experiment: Toxicity in Sprague-Dawley rat assessed as increase in body weight at 200 mg/kg, po after 7 days relative to control. Also on record: dose 200 mg/kg, route oral. Format: organism-based. As to conditions: in vivo, 168 h.
Data set [5] has as its system Rattus norvegicus. Kind of data set: Toxicity in 50 days old Sprague-Dawley rat assessed as increase in serum triglyceride level at 200 mg/kg, po administered with diet after 7 days relative to control. Format: organism-based. Further details: dose 200 mg/kg, route oral. As to conditions: in vivo, 168 h.

In the case of `CC(=C/C=C/C(C)=C/C(=O)O)/C=C1\CC[C@H](C)c2ccccc21`, the Activity in the data set with Rattus norvegicus [1] is 175%; with Rattus norvegicus [2], 3.8 g; in data set [3] it was 300%; with Rattus norvegicus [4], 3%.

As to `CC1=C(/C=C/C(C)=C\C=C\C(C)=C\C(=O)O)C(C)(C)CCC1` [ALITRETINOIN], the Activity in the data set with Rattus norvegicus [4] was determined as 3%.

On to `CC(=C/C=C/C(C)=C/C(=O)O)/C=C1\CC[C@@H](C)c2ccccc21`, for which the Activity was found to be 4.2 g in the data set with Rattus norvegicus [2], 150% in data set [3] and 3% in the data set on Rattus norvegicus [4].

Turning to `C=C(c1ccc(C(=O)O)cc1)c1cc2c(cc1C)C(C)(C)CCC2(C)C` [BEXAROTENE], the Activity with Rattus norvegicus [4] was found to be 3%.

Regarding `CC(=C/C=C/C(C)=C/C(=O)O)/C=C1\CCC(C)c2ccccc21` (racemic), the Activity in the data set on Rattus norvegicus [1] is reported as 370%; in the data set on Rattus norvegicus [5] it was 566%; in data set [3], 300%; in the data set with Rattus norvegicus [4], 3%.

Take `CC(=C/C=C/C(C)=C/C(=O)O)/C=C1\CCCc2ccccc21` [UAB-30]: the Activity in data set [3] is recorded as 33%; in the data set with Rattus norvegicus [4], 3%.

Source of the values: ChEMBL document CHEMBL3098106 (Bioorg Med Chem, 2014).
